The text below walks through data of PubChem BioAssay.

Molecules are shown by their SMILES. The source made the active and inactive calls.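 How the source made its calls, unless noted: active means Her2 level under about 52% in both replicate screens, with viability over 70% of control (limit read from the data); inconclusive means Her2 under the limit in one screen only, or viability under 70%; inactive means Her2 level above the set limit.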

Assay [1] can be described thus: Her2 expression decrease, cell viability multiplex – SKBR3 breast tumor cells, AlphaScreen, ATP viability, primary screen (AID 461).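 On Her2 level: lower value means less Her2 protein in the cells.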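 On viability: percent of carrier control wells set as 100% viability.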 The settings on record: SKBR3 Her2 protein level, 18-24 h, measured here: SKBR3 viability, ATP luminescence, at 10 µM. On the technique in general: In Alpha technology, singlet oxygen from a donor bead excites a nearby acceptor bead.
In assay [2] the target is Receptor tyrosine-protein kinase erbB-2 (Homo sapiens) (UniProt P04626). The assay is described as above. The settings on record: 18-24 h, at 10 µM, stronger effect = lower value.
Assay [3] is described as follows: reduced viability of SK-BR-3 breast cancer cells – cell-based, 24 h, human, pilot screen (AID 572;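 active means viability at or below 10% of carrier control in both of two separate runs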;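 further: compound exposure lasted between 18 and 24 h rather than exactly 24 h; 100% = carrier-treated control wells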). As to conditions: SK-BR-3 viability, CellTiter-Glo luminescence, at 10 µM, stronger effect = lower value. (In general: In ATP-based viability assays light output follows the ATP content of the culture.)
A short description of assay [4]: HUVEC growth inhibition – cell-based, human, primary screen (AID 575;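 active means viability at or below 30% in both replicate assays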;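 further: 100% = median of untreated cell wells with 0.1% DMSO on each plate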). The settings on record: HUVEC proliferation, CellTiter-Glo luminescence, 72 h; at 10 µM; stronger effect = lower value. The gist of the method: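 System: primary human umbilical vein endothelial cells; Quantity: 1250 endothelial cells in each well; Buffer or medium: supplemented EBM, 2% fetal bovine serum; Doses: one dose, 10 µM final, 0.1% DMSO; Incubation: 72 h compound incubation; Technique: ATP-based CellTiter-Glo luminescent read; Evaluation: percent of median DMSO-control luminescence; Controls: vehicle and MePR control wells.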

Assay [5] can be described thus: H69AR cell proliferation blockers – human, duplicate replicates, primary screen (AID 580;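 active means viability at or under a set limit in both replicates, limit being median viability minus 3 SD, cut at about 48% in these data, passing the limit was not always enough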;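 further: 100% = mean luminescence of untreated wells and 0% = no signal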). The settings on record: H69AR lung tumor cells viability, ATP luminescence, 72 h; at 10 µM; stronger effect = lower value.
A short description of assay [6]: MRP1 drug-resistance reversers in H69AR cells – cell-based, doxorubicin co-treatment, pilot screen (AID 601;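 active means viability loss from added drug above about 55%, and viability with drug at most 40%, in both replicates, limit read from the data, passing the limit was not always enough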). As to conditions: CellTiter-Glo, 72 h, at 10 µM; for differential viability (reversal): stronger effect = higher value.
The nature of assay [7]: yeast transport mutant growth inhibition pilot in 384-well plates, post-Golgi transport modulator project (AID 636; in the data active means inhibition above about 31%). As to conditions: absorbance 615 nm, about 18 h, stronger effect = higher value.
Assay [8] is described as follows: growth suppression of yeast trafficking mutant, preliminary HTS, modulators of trafficking downstream of Golgi apparatus project, 1536-format plate, OD 615 nm (AID 637; in the data active means inhibition above about 30%). As to conditions: yeast transport mutant growth, absorbance 615 nm, 18 h; stronger effect = higher value.
Setting [9] is: H69AR cells + 2 uM doxorubicin, measured here: viability with 2 uM doxorubicin, stronger effect = lower value.
Setting [10] is: H69AR cells, compound alone cytotoxicity.

In general, viability refers to a read-out of living cells in per cent, often relative to untreated cells. By inhibition is commonly meant the drop in the measured response relative to a control, in per cent.

Sequence of Receptor tyrosine-protein kinase erbB-2 (Homo sapiens) (P04626 whole entry, looked up): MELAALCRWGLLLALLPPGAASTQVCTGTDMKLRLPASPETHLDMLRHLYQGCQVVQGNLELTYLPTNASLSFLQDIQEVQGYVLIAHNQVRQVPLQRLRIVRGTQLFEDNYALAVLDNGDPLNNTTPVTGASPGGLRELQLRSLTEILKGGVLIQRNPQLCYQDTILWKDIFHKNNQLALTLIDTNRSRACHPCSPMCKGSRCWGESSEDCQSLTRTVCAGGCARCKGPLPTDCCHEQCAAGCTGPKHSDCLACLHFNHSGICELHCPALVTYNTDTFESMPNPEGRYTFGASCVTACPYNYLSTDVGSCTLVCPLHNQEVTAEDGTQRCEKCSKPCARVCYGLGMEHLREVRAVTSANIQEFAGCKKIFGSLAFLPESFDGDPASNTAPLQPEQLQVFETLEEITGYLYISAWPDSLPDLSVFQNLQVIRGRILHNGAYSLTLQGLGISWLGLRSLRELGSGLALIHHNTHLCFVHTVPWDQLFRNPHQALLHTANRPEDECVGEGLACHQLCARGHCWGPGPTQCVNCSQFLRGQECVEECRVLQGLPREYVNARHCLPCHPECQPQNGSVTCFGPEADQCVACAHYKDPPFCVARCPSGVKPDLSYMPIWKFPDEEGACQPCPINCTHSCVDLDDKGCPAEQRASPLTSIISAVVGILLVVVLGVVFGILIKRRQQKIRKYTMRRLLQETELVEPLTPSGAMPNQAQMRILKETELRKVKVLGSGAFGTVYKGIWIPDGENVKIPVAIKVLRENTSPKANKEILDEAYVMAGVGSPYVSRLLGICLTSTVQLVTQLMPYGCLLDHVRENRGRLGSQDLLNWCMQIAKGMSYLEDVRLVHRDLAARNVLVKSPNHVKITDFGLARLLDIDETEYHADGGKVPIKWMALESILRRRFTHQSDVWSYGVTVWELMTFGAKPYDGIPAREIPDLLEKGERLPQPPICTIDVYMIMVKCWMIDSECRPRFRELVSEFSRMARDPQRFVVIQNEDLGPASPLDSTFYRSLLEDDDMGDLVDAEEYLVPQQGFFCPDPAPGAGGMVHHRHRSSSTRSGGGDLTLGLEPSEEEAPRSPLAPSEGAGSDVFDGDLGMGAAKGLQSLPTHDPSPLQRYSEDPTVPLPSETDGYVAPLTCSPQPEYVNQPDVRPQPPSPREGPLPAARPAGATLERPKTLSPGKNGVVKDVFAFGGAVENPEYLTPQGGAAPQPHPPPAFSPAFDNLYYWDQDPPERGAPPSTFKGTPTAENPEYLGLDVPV

Turning to `CN1C2C=C3C(C#N)=C(N)C(C#N)(C#N)[C@@H](c4ccc(Cl)cc4)[C@@H]3C1CC2` (stereo not given in full), the viability in assay [1] was 95%; in assay [3] it was 95% (inactive); in assay [4], 91.3% (inactive); in assay [5], 68.9% (inactive); in assay [6] (setting [9]), 94.9%; in assay [6] (setting [10]) it was 68.9%. Besides, the Her2 level in assay [2] is 87% (inactive). In assay [6] (H69AR cells + 2 uM doxorubicin), the differential viability (reversal) was -26.1% (inactive). The values for the inhibition in assay [7] and in assay [8] were -5.73% (inactive) and -0.32% (inactive), respectively.

As for `Cn1c(=O)c2c(nc(Oc3ccc4c(c3)OCO4)n2Cc2ccc(F)cc2)n(C)c1=O`, the viability was 79.5% in assay [1]; 79.5% (inactive) in assay [3]; 72.1% (inactive) in assay [4]; 74.7% (inactive) in assay [5]; 83% in assay [6] (setting [9]); 74.7% in assay [6] (setting [10]). In addition, the Her2 level in assay [2] was 74.5% (inactive). Moreover, the differential viability (reversal) in assay [6] (H69AR cells + 2 uM doxorubicin) is -8.34% (inactive). Besides, the results for the inhibition in assay [7] and in assay [8] were -2.84% (inactive) and 3.49% (inactive), respectively.

As for `CCCCn1nnc(NC(=O)Cc2ccc(Cl)cc2)n1`, the viability was 112% in assay [1]; 112% (inactive) in assay [3]; 106% (inactive) in assay [4]; 90% (inactive) in assay [5]; 72.1% in assay [6] (setting [9]); 90% in assay [6] (setting [10]). In assay [2], the Her2 level is 134% (inactive). Besides, the differential viability (reversal) in assay [6] (H69AR cells + 2 uM doxorubicin) was 17.9% (inactive). Besides, the results for the inhibition in assay [7] and in assay [8] were -3.9% (inactive) and -3.5% (inactive), respectively.

Regarding `CC1CCCN(C(=O)c2cc(F)c(F)cc2Cl)C1` (stereo not given), the viability in assay [1] is 99%; in assay [3], 99% (inactive); in assay [4] it was 104% (inactive); in assay [5] it was 89.2% (inactive); in assay [6] (setting [9]), 94.1%; in assay [6] (setting [10]), 89.2%. For the same molecule, the Her2 level in assay [2] was 95.5% (inactive). In addition, the differential viability (reversal) in assay [6] (H69AR cells + 2 uM doxorubicin) is -4.92% (inactive). The inhibition is -4.93% (inactive) in assay [7] and -3.77% (inactive) in assay [8].

In the case of `COc1ccc2nc(CC(C)(C)CC(=O)O)c[n+]([O-])c2c1`, the viability in assay [1] is 109%; in assay [3], 109% (inactive); in assay [4] it was 106% (inactive); in assay [5], 99.2% (inactive); in assay [6] (setting [9]), 89.6%; in assay [6] (setting [10]), 99.2%. Further, in assay [2], the Her2 level is 95.5% (inactive). In assay [6] (H69AR cells + 2 uM doxorubicin), the differential viability (reversal) is 9.58% (inactive). Also, the inhibition was -2.7% (inactive) in assay [7] and 5.08% (inactive) in assay [8].

`N#CCCCCn1c(-c2cncs2)nc2ccccc21`: the viability in assay [1] was 93.5%; in assay [3], 93.5% (inactive); in assay [4] it was 84.2% (inactive); in assay [5], 93.8% (inactive); in assay [6] (setting [9]) it was 80.3%; in assay [6] (setting [10]), 93.8%. The Her2 level in assay [2] is 126% (inactive). Moreover, the differential viability (reversal) in assay [6] (H69AR cells + 2 uM doxorubicin) is 13.5% (inactive). In addition, the inhibition in assay [7] was -5% (inactive); in assay [8], -5.33% (inactive).

Regarding `CN(Cc1cccs1)CC(O)COCc1ccco1` (stereo not given), the viability was 107% in assay [1]; 107% (inactive) in assay [3]; 109% (inactive) in assay [4]; 90.5% (inactive) in assay [5]; 93.9% in assay [6] (setting [9]); 90.5% in assay [6] (setting [10]). The Her2 level in assay [2] was 91.5% (inactive). Moreover, the differential viability (reversal) in assay [6] (H69AR cells + 2 uM doxorubicin) was -3.35% (inactive). In addition, the inhibition in assay [7] is -3.92% (inactive); in assay [8], 2.22% (inactive).

Take `CCCCC(c1nnnn1CS(=O)(=O)c1ccc(C)cc1)N1CCN(c2ccccc2)CC1` (stereo not given): the viability is 102% in assay [1]; 102% (inactive) in assay [3]; 69.5% (inactive) in assay [4]; 90.6% (inactive) in assay [5]; 91.3% in assay [6] (setting [9]); 90.6% in assay [6] (setting [10]). In addition, in assay [2], the Her2 level was 88% (inactive). Also, the differential viability (reversal) in assay [6] (H69AR cells + 2 uM doxorubicin) was -0.75% (inactive). Also, the figures for the inhibition in assay [7] and in assay [8] were -3.29% (inactive) and -1.27% (inactive), respectively.

For the molecule `CC(=O)Nc1ccccc1-c1nc2ccc(C(=O)N3CCN(c4ccccc4)CC3)cc2[nH]c1=O`, the viability in assay [1] was 99.5%; in assay [3], 99.5% (inactive); in assay [4] it was 86.2% (inactive); in assay [5], 93.4% (inactive); in assay [6] (setting [9]), 95%; in assay [6] (setting [10]), 93.4%. The Her2 level in assay [2] was 88% (inactive). Further, the differential viability (reversal) in assay [6] (H69AR cells + 2 uM doxorubicin) is -1.66% (inactive). For the same molecule, the inhibition in assay [7] was -1.33% (inactive); in assay [8] it was 1.15% (inactive).

With `O=C(O)c1c(Cl)c(Cl)c(Cl)c(Cl)c1C(=O)N1CCOCC1`, the viability in assay [1] is 109%; in assay [3] it was 109% (inactive); in assay [4], 106% (inactive); in assay [5], 95.7% (inactive); in assay [6] (setting [9]), 92.8%; in assay [6] (setting [10]), 95.7%. In addition, in assay [2], the Her2 level is 90% (inactive). The differential viability (reversal) in assay [6] (H69AR cells + 2 uM doxorubicin) is 2.91% (inactive). The results for the inhibition in assay [7] and in assay [8] were -5.97% (inactive) and 0.16% (inactive), respectively.

Turning to `CCC(=O)Nc1ccc(NC(=O)c2cccc(OC)c2)nc1`, the viability was 94% in assay [1]; 94% (inactive) in assay [3]; 101% (inactive) in assay [4]; 97.8% (inactive) in assay [5]; 90.2% in assay [6] (setting [9]); 97.8% in assay [6] (setting [10]). In addition, the Her2 level in assay [2] is 92.5% (inactive). Further, the differential viability (reversal) in assay [6] (H69AR cells + 2 uM doxorubicin) is 7.67% (inactive). The results for the inhibition in assay [7] and in assay [8] were 0.14% (inactive) and -6.56% (inactive), respectively.

Regarding `COc1ccc(-c2cc(C(=O)NCCc3ccccc3)no2)cc1OC`, the viability in assay [1] is 102%; in assay [3], 102% (inactive); in assay [4], 92.3% (inactive); in assay [5] it was 89.9% (inactive); in assay [6] (setting [9]), 86.6%; in assay [6] (setting [10]) it was 89.9%. Also, the Her2 level in assay [2] is 85.5% (inactive). For the same molecule, the differential viability (reversal) in assay [6] (H69AR cells + 2 uM doxorubicin) is 3.29% (inactive). Besides, the inhibition is -4.19% (inactive) in assay [7] and -12.7% (inactive) in assay [8].

In the case of `CC(=O)Nc1c(Cl)n(C(C)=O)c2ccccc12`, the viability was 85% in assay [1]; 85% (inactive) in assay [3]; 71.6% (inactive) in assay [4]; 84% (inactive) in assay [5]; 90.4% in assay [6] (setting [9]); 84% in assay [6] (setting [10]). In assay [2], the Her2 level is 65% (inactive). In assay [6] (H69AR cells + 2 uM doxorubicin), the differential viability (reversal) is -6.37% (inactive). The inhibition in assay [7] is -7.57% (inactive); in assay [8], 5.5% (inactive).

Turning to `Nc1nnnn1/N=C/c1ccccc1OCc1ccccc1`, the viability was 118% in assay [1]; 118% (inactive) in assay [3]; 78.9% (inactive) in assay [4]; 95.3% (inactive) in assay [5]; 87% in assay [6] (setting [9]); 95.3% in assay [6] (setting [10]). In assay [2], the Her2 level is 96.5% (inactive). Also, the differential viability (reversal) in assay [6] (H69AR cells + 2 uM doxorubicin) was 8.29% (inactive). Besides, the inhibition in assay [7] was -4.13% (inactive); in assay [8], 2.42% (inactive).

As to `O=C(NCCC1=CCCCC1)N[C@@H](Cc1ccccc1)C(=O)O`, the viability is 104% in assay [1]; 104% (inactive) in assay [3]; 100% (inactive) in assay [4]; 108% (inactive) in assay [5]; 93.5% in assay [6] (setting [9]); 108% in assay [6] (setting [10]). For the same molecule, the Her2 level in assay [2] is 114% (inactive). Besides, in assay [6] (H69AR cells + 2 uM doxorubicin), the differential viability (reversal) is 14.2% (inactive). Further, the inhibition in assay [7] is 0.13% (inactive); in assay [8] it was 0.16% (inactive).

For `CC(=O)Nc1c2c(nn1-c1ccc(C)cc1C)CSC2`, the viability is 109% in assay [1]; 109% (inactive) in assay [3]; 101% (inactive) in assay [4]; 90.7% (inactive) in assay [5]; 93.2% in assay [6] (setting [9]); 90.7% in assay [6] (setting [10]). Moreover, the Her2 level in assay [2] is 113% (inactive). For the same molecule, the differential viability (reversal) in assay [6] (H69AR cells + 2 uM doxorubicin) is -2.51% (inactive). The values for the inhibition in assay [7] and in assay [8] were -1.17% (inactive) and -2.54% (inactive), respectively.
